pIC50: −log10 of the molar value.
What was measured:
Trypanosoma cruzi [1] = assay: Trypanocidal activity against Trypanosoma cruzi Tulahuen epimastigotes at 5 ug/ml after 48 hrs relative to control; format: functional; conditions: Tuluhuen
Method in brief: (§1)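 T. cruzi epimastigotes in LIT medium with 10% FCS at 28 °C (inoculum 10^6 cells/mL) were exposed to compound (final DMSO <0.5%) for 48 h. Parasites were counted in a hemocytometer and compared with extract-free controls, in triplicate.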

[2] = Cytotoxicity against BALB/c mouse peritoneal macrophages assessed as survival at 10 ug/ml; format: cell-based, Macrophage; conditions: read-out: Activity
Plasmodium falciparum [3] = assay: Antimalarial activity against chloroquine-resistant Plasmodium falciparum Indo after 24 hrs; format: functional, organism-based
Method in brief: (§2)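 P. falciparum strains 2087 and INDO kept in human erythrocytes. Samples were dissolved with DMSO (≤0.1% in dilutions) in RPMI 1640 and tested in triplicate with O+ red cells at 5% hematocrit and 1% parasitemia. Plates were incubated 24 h at 37 °C by candle-jar, then 48 h more with daily medium change. Parasitemia was counted by day-3 smear; IC50 came from linear regression of % inhibition versus control.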

[4] = Selectivity index, ratio of IC50 for KB cells to IC50 for chloroquine -sensitive Plasmodium falciparum 2087; format: toxicity, cell-based; conditions: human, read-out: Ratio IC50
Leishmania amazonensis [5] = assay: Antileishmanial activity against Leishmania amazonensis MHOM/GF/84/CAY H-142 promastigotes at 2.5 ug/ml after 72 hrs relative to control
Leishmania chagasi [6] = assay: Antileishmanial activity against Leishmania donovani chagasi PP75 at 10 ug/ml; format: functional
Leishmania braziliensis [7] = assay: Antileishmanial activity against Leishmania braziliensis MHOM/BR/75/M2903 promastigotes at 2.5 ug/ml after 72 hrs relative to control; format: functional; conditions: MHOM/BR/75/M2903, 72 h
Method in brief: (§3)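 Promastigotes, 50 000 per well, were exposed to compound in liquid medium (final DMSO <0.1%) at 27 °C for 72 h. Growth was judged by inverted-phase microscopy of a culture drop against extract-free controls. Assays were run in triplicate.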

Leishmania chagasi [8] = assay: Antileishmanial activity against Leishmania donovani chagasi PP75 at 2.5 ug/ml; format: functional
KB = assay: Cytotoxicity against human KB cells; format: cell-based
[9] = Cytotoxicity against BALB/c mouse peritoneal macrophages assessed as survival at 20 ug/ml; format: cell-based, Macrophage; conditions: read-out: Activity
Mus musculus [10] = assay: Toxicity in Plasmodium berghei NK65 infected mice (Mus musculus) at 8 mg/kg administered daily for 4 days; format: organism-based; design: dose 8 mg/kg; conditions: in vivo, 96 h
Method in brief: (§4)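 Mice infected with P. berghei NK 65 on day 1 were dosed daily for four consecutive days in the four-day suppressive test. Lethality was recorded on day 4.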

Trypanosoma cruzi [11] = assay: Trypanocidal activity against Trypanosoma cruzi Tulahuen epimastigotes at 20 ug/ml after 48 hrs relative to control; format: functional; conditions: Tuluhuen; method in brief: as §1
Leishmania braziliensis [12] = assay: Antileishmanial activity against Leishmania braziliensis MHOM/BR/75/M2903 promastigotes at 20 ug/ml after 72 hrs relative to control; format: functional; conditions: MHOM/BR/75/M2903, 72 h; method in brief: as §3
Mus musculus [13] = assay: Toxicity in Plasmodium berghei NK65 infected mice (Mus musculus) at 16 mg/kg administered daily for 4 days; format: organism-based; design: dose 16 mg/kg; conditions: in vivo, 96 h; method in brief: as §4
Plasmodium berghei [14] = assay: Antiplasmodial activity as reduced parasitaemia in Plasmodium berghei NK65 infected mice (Mus musculus) at 16 mg/kg/day for 4 days; format: functional; design: scale not given: the % may be the effect or the level left
Method in brief: (§5)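 Four-day suppressive test adapted from Peters: mice were inoculated with P. berghei NK 65 on day 1 and treated daily for four consecutive days. A blood smear was taken on day 5, and parasitemia was compared with infected untreated controls.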

Leishmania chagasi [15] = assay: Antileishmanial activity against Leishmania donovani chagasi PP75 at 5 ug/ml; format: functional
Leishmania amazonensis [16] = assay: Antileishmanial activity against Leishmania amazonensis MHOM/GF/84/CAY H-142 promastigotes at 5 ug/ml after 72 hrs relative to control
[17] = Cytotoxicity against BALB/c mouse peritoneal macrophages assessed as survival at 5 ug/ml; format: cell-based, Macrophage; conditions: read-out: Activity
Trypanosoma cruzi [18] = assay: Trypanocidal activity against Trypanosoma cruzi Tulahuen epimastigotes at 2.5 ug/ml after 48 hrs relative to control; format: functional; conditions: Tuluhuen; method in brief: as §1
[19] = Selectivity index, ratio of IC50 for KB cells to IC50 for chloroquine-resistant Plasmodium falciparum INDO; format: toxicity, cell-based; conditions: human, read-out: Ratio IC50
Plasmodium berghei [20] = assay: Antiplasmodial activity as reduced parasitaemia in Plasmodium berghei NK65 infected mice (Mus musculus) at 32 mg/kg/day for 4 days; format: functional; design: scale not given: the % may be the effect or the level left; method in brief: as §5
Leishmania braziliensis [21] = assay: Antileishmanial activity against Leishmania braziliensis MHOM/BR/75/M2903 promastigotes at 5 ug/ml after 72 hrs relative to control; format: functional; conditions: MHOM/BR/75/M2903, 72 h; method in brief: as §3
Leishmania chagasi [22] = assay: Antileishmanial activity against Leishmania donovani chagasi PP75 at 20 ug/ml; format: functional
Leishmania amazonensis [23] = assay: Antileishmanial activity against Leishmania amazonensis MHOM/GF/84/CAY H-142 promastigotes at 10 ug/ml after 72 hrs relative to control
Plasmodium berghei [24] = assay: Antiplasmodial activity as reduced parasitaemia in Plasmodium berghei NK65 infected mice (Mus musculus) at 8 mg/kg/day for 4 days; format: functional; design: scale not given: the % may be the effect or the level left; method in brief: as §5
Leishmania amazonensis [25] = assay: Antileishmanial activity against Leishmania amazonensis MHOM/GF/84/CAY H-142 promastigotes at 20 ug/ml after 72 hrs relative to control
Leishmania braziliensis [26] = assay: Antileishmanial activity against Leishmania braziliensis MHOM/BR/75/M2903 promastigotes at 10 ug/ml after 72 hrs relative to control; format: functional; conditions: MHOM/BR/75/M2903, 72 h; method in brief: as §3
Trypanosoma cruzi [27] = assay: Trypanocidal activity against Trypanosoma cruzi Tulahuen epimastigotes at 10 ug/ml after 48 hrs relative to control; format: functional; conditions: Tuluhuen; method in brief: as §1
Plasmodium falciparum [28] = assay: Antimalarial activity against chloroquine-sensitive Plasmodium falciparum 2087 after 24 hrs; format: functional, organism-based; method in brief: as §2

## C[C@H]1CC[C@H]([C@@H](C)[C@H]2CC[C@H]3[C@@H]4CC=C5C[C@@H](N)CC[C@]5(C)[C@H]4CC[C@]23C)NC1
Trypanosoma cruzi [1]
  inhibition at 5 µg/mL: 0%
[2]
  viability at 10 ug/ml: 0%
Plasmodium falciparum [3]
  pIC50: 6.75
[4]
  selectivity ratio: 2000
Leishmania amazonensis [5]
  inhibition at 2.5 µg/mL: 0%
Leishmania chagasi [6]
  inhibition at 10 µg/mL: 100%
Leishmania braziliensis [7]
  inhibition at 2.5 µg/mL: 0%
Leishmania chagasi [8]
  inhibition at 2.5 µg/mL: 0%
KB
  pIC50: 4.30
[9]
  viability at 20 ug/ml: 0%
Mus musculus [10]
  Activity: Non-toxic
Trypanosoma cruzi [11]
  inhibition at 20 µg/mL: 100%
Leishmania braziliensis [12]
  inhibition at 20 µg/mL: 100%
Mus musculus [13]
  Activity: Non-toxic
Plasmodium berghei [14]
  Activity: 27%
Leishmania chagasi [15]
  inhibition at 5 µg/mL: 50%
Leishmania amazonensis [16]
  inhibition at 5 µg/mL: 50%
[17]
  viability at 5 ug/ml: 0%
Trypanosoma cruzi [18]
  inhibition at 2.5 µg/mL: 0%
[19]
  selectivity ratio: 286
Plasmodium berghei [20]
  Activity: 69%
Leishmania braziliensis [21]
  inhibition at 5 µg/mL: 50%
Leishmania chagasi [22]
  inhibition at 20 µg/mL: 100%
Leishmania amazonensis [23]
  inhibition at 10 µg/mL: 100%
Plasmodium berghei [24]
  Activity: 16%
Leishmania amazonensis [25]
  inhibition at 20 µg/mL: 100%
Leishmania braziliensis [26]
  inhibition at 10 µg/mL: 100%
Trypanosoma cruzi [27]
  inhibition at 10 µg/mL: 50%
Plasmodium falciparum [28]
  pIC50: 7.60

## N=C(N)c1ccc(OCCCCCOc2ccc(C(=N)N)cc2)cc1 [PENTAMIDINE]
Leishmania chagasi [6]
  inhibition at 10 µg/mL: 100%
Leishmania amazonensis [23]
  inhibition at 10 µg/mL: 100%
Leishmania braziliensis [26]
  inhibition at 10 µg/mL: 100%
Trypanosoma cruzi [27]
  inhibition at 10 µg/mL: 100%

Source: ChEMBL document CHEMBL1151311, “A novel antiprotozoal aminosteroid from Saracha punctata” (J Nat Prod, 1998)
